Data: publication PMC5115981 (Cancer chemotherapy and pharmacology, 2016)

Key:
[1] = Mouse liver microsome incubation for glucuronide metabolism; assay type: in vitro ADME; settings: mouse liver microsomes 0.25 mg/mL, alamethicin, UDPGA
How it was run: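 Glucuronidation incubation used microsomes from female heterozygous Foxn1nu/Foxn1+ mouse liver. Mix: 0.1 M phosphate (pH 7.4), 0.25 mg/mL microsomal protein, 25 µg/mL alamethicin, 50 mM Tris-HCl, 10 mM MgCl2 and 1,000 ng/mL drug. A mix without UDPGA served as negative control. Samples were analysed twice: SRM monitoring of the m/z 613 glucuronide channel, then MRM quantitation of parent depletion against a curve in buffer with 0.25 mg/mL BSA. Parent expressed relative to time 0.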

[2] = system: pSTAT3 from IL-6 induction in a Cal33 cell line; settings: read-out: IC50, inhibiting pSTAT3 from IL-6 induction; cited from earlier work
mice [3] = test: Multiple dose; assay type: in vivo, mouse; settings: IV daily for 5 days at 4, 2.7, 1.3 mg/kg, female mice
How it was run: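 Female heterozygous Foxn1nu/Foxn1+ mice, 5 per group, fasted overnight before dosing. Test compound given IV by lateral tail vein daily for 5 days, in 10% Solutol HS15 in sterile water at 0.01 ml/g body weight; a vehicle group was included. Body weights tracked before, during and after dosing over a 14 day observation period, followed by necropsy for gross pathology.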

[4] = Mouse liver microsome incubation; assay type: in vitro ADME
How it was run: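 Microsomes from livers of female heterozygous Foxn1nu/Foxn1+ mice, with protein measured against a BSA standard. Incubations contained 0.5 mg/mL microsomal protein, 1,000 ng/mL drug, […], 0.1 M phosphate (pH 7.4) and <0.1% acetonitrile. Stopped with acetonitrile at 0, 15, 30, 45, 60 and 90 min, in triplicate. A positive control was run at 0 and 90 min. LC-MS used an analogue internal standard and calibrators in buffer with 0.5 mg/mL BSA. Results given as % of 0 min.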

[5] = Stability of UPCDC-10205 in mouse plasma; assay type: in vitro ADME
How it was run: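 Assay evaluation in control mouse plasma used QCs at 2.5, 30 and 800 ng/mL. 100 µL samples were spiked with deuterated internal standard, precipitated with acetonitrile, and supernatants dried at 37 °C under nitrogen before positive-ion MRM LC-MS/MS. Recovery and ion suppression were assessed at the 30 ng/mL QC. Also tested: bench stability during sample preparation for 4 h at room temperature, and three −80 °C freeze/thaw cycles.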

[6] = Plasma protein binding by rapid equilibrium dialysis; assay type: in vitro ADME, mouse; settings: for fraction unbound at 4 h, 1000 ng/mL: mouse, plasma, pH 7.2, plasma protein binding
How it was run: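 Rapid equilibrium dialysis with control mouse plasma spiked to 1,000 ng/mL from a DMSO stock (organic <0.1%). Four 200 µL replicates were dialysed against PBS (pH 7.2), shaken at 37 °C for 4 h. Both compartments were quantified by LC-MS/MS against a curve in 1:1 PBS:plasma, with samples diluted to match the matrix. Assay LLQ was 1 ng/mL.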

mice [7] = test: Single dose IV toxicity study in mice; assay type: in vivo, mouse; settings: single IV dose 4 mg/kg
How it was run: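 Male and female heterozygous Foxn1nu/Foxn1+ mice, 5 per group, fasted overnight. Single 4 mg/kg IV tail-vein dose from a 0.4 mg/mL solution in 10% Solutol HS15 in sterile water (0.01 ml/g), alongside vehicle-treated mice. Body weights and clinical signs followed over 14 days, then necropsy for gross pathology. The dose tested was capped by maximum solubility.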

[8] = mouse plasma spiked at 1,000 ng/mL, RED, 37 °C, 4 hours, calculated using the LLQ value (1 ng/mL)

COc1ccc(C2=Nn3c(nnc3-c3cc(-c4ccc(Cl)cc4)n[nH]3)SC2C)cc1 (centres unmarked) [UPCDC-10205, 3-(3-(4-chlorophenyl)-1H-pyrazole-5-yl)-6-(4-methoxyphenyl)-7-methyl-7H-[1,2,4]triazolo[3,4-b][1,3,4]thiadiazine]
UPCDC-10205 remaining relative to time 0 after 60 min [1]: 67%
IC50 [2]: 2.2 µM
body weights vs vehicle control group, multiple dose (mice [3]): no statistical differences
gross pathology upon necropsy, multiple dose (mice [3]): no signs of gross pathology
signs or symptoms of toxicity, multiple dose (mice [3]; 14 day observation): not toxic
metabolic stability among the four analogues ([4]; mouse liver microsome incubation): metabolically most stable
substrate depletion in the initial incubation ([4]; mouse liver microsomes, NADPH, 90 min): 20%
stability in plasma during sample preparation ([5]; QCM (30 ng/mL), 4 h at room temperature): 100.8%
recovery at 30 ng/mL ([5]; mouse): 112%
concentration in the plasma portion of the RED device ([6]; average of 4 replicates, 37 °C, 4 hours): 1,091 ng/mL
concentration in the saline buffer portion of the RED device ([6]; below the 1 ng/mL assay LLQ): 0.2 ng/mL
plasma protein binding [6, 8]: > 99.9%
fraction unbound at 4 h, 1000 ng/mL ([6]; mouse plasma spiked at 1,000 ng/mL, RED, 37 °C, 4 hours, calculated using 0.2 ng/mL): ~0.0002
fraction unbound at 4 h, 1000 ng/mL [6, 8]: < 0.0009
clinical appearance after single dose (mice [7]; male and female mice, 14 day observation, 4 mg/kg): not toxic
gross pathology upon necropsy after single dose (mice [7]; necropsy after 14 day observation): no gross pathology was detected
body weight after single dose (mice [7]; within first 24 h after injection): no apparent weight loss
